Hits are enriched below; roughly 8.2% of the tested compounds scored in any of these assays.
D1 mod = allosteric modulators of human D1 dopamine receptor; HEK293 D1, CRE-luciferase, dopamine EC30 potentiation; actives deviate in either direction; 58,000 tested, 5.9% active; B-score at 10 µM; P21728; AID 641;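 active = luminescence count or its row- and column-corrected plate score outside the 99.7% band of the plate's sample wells, on either side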
HePTP inh = inhibitors of human HePTP phosphatase; P35236; recombinant HePTP phosphatase activity, OD absorbance; inhibition, % at 20 µM; 110,000 tested, 0.64% active; in the data active = inhibition above about 50%
M1 antag = antagonists of rat M1 muscarinic receptor. AID 628. 64,000 tested, 3.4% active. CHO-M1 cells, Fluo-4 calcium, ACh EC80 antagonist mode; stronger effect = lower value. P08482. B-score at 10 µM;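 active = calcium fluorescence response, raw or row-and-column corrected B-score, differing from the plate sample mean either way at a set confidence level, mostly lower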
M1 agonist = activates the M1 muscarinic receptor | CHO-M1 cells, Fluo-4 calcium fluorescence, agonist mode; stronger effect = higher value | B-score at 10 µM | 64,000 tested, 3% active | AID 626;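 active = fluorescence rise, raw or as B-score row- and column-corrected plate score, outside the 99.7% band of its plate's samples, either direction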
RORA act = activators of human nuclear receptor RORA. CHO-K1 Gal4-RORA LBD luciferase reporter, luminescence; percent increase over mock-subtracted basal signal. activation, % at 10 µM. 65,000 tested, 1.5% active;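 active = activation above the mean of all tested compounds plus 3 SD, cut at about 49% in these data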
Target sequence (P35398 whole entry, looked up, the tested form may be a part): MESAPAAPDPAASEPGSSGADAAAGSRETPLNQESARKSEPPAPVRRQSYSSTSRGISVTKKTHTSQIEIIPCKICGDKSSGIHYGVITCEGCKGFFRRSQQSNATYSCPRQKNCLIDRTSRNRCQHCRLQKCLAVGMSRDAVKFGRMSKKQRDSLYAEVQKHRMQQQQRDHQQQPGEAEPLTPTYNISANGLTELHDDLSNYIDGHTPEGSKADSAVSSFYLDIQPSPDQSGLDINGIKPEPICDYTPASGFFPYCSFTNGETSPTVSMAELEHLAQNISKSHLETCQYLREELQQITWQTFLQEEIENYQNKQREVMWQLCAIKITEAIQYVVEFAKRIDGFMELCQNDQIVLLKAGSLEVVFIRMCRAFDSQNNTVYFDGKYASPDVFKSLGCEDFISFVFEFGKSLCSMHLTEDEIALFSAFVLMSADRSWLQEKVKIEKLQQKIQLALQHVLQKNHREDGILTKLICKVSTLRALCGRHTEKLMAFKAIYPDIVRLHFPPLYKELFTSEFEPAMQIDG
SF1 activator = activators of human nuclear receptor SF-1; activation, % at 10 µM; 65,000 tested, 1.9% active; CHO-K1 Gal4-SF-1 LBD luciferase reporter; % increase over DMSO SF-1-specific signal;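 active = activation above the mean activation of all tested compounds plus 3 SD, cut at about 50% in these data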
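material = CHO-K1 cells with Gal4–hSF-1 LBD chimera plus Gal4-driven luciferase | compound = 10 µM single point, 1% DMSO | incubation = 20 h compound exposure at 37 °C after 1 h cell settling | measured by = SteadyLite luciferase luminescence | evaluation = percent activation relative to DMSO median and mock-transfected background | control set = DMSO negative control and −SF1 background wells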
D1 mod confirm = D1 receptor (human) allosteric modulation, confirmed | shares compounds with D1 mod | HEK293 D1 CRE-luciferase, dopamine EC30 potentiation; stronger effect = higher value | luminescence at 10 µM | 2,200 tested, 88% active | AID 642;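 active = luminescence in either of two replicates above the same-plate mean plus 3 SD of the low-dose dopamine control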
D1 ag no DA = D1 (human) signaling in absence of dopamine; shares compounds with D1 mod; HEK293 D1 CRE-luciferase, luminescence, no dopamine; stronger effect = higher value; luminescence at 10 µM; 1,900 tested, 0.8% active; AID 646; in the data active = luminescence above about 3900
Isoprot counter = isoproterenol response counter-screen activity for D1 modulators; 2,200 tested, 63% active; shares compounds with D1 mod; HEK293 D1 CRE-luciferase, isoproterenol EC30 counter-screen; AID 647; calls only at 10 µM;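 active = luminescence in either replicate above plate mean of wells with a partly effective reference agonist dose plus 3 SD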;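 note: isoproterenol raises cAMP through native beta-adrenoceptor Gs so signal bypasses D1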
Hits are given with their value; – = inactive; · = not tested or not shown; + = active, no number.

SMILES | D1 mod | HePTP inh | M1 antag | M1 agonist | RORA act | SF1 activator | D1 mod confirm | D1 ag no DA | Isoprot counter
CC(=O)c1c(C)nc2ccccc2c1N | – | – | – | – | – | – | · | · | ·
O=S(=O)(c1ccc(Cl)cc1)N1CCN(c2ccccn2)CC1 | · | – | · | · | · | · | · | · | ·
O=C(NCC1CCCO1)c1cc2nc(-c3ccc([N+](=O)[O-])cc3)cc(C(F)(F)F)n2n1 (stereo not drawn) | · | – | · | · | · | · | · | · | ·
Nn1cc(-c2ccccc2)nc1SCC(=O)N1CCN(S(=O)(=O)c2ccccc2)CC1 | – | – | – | – | – | – | · | · | ·
O=C(O)C1CCC(CNCc2cccnc2)CC1 (stereo not drawn) | – | – | – | – | – | – | · | · | ·
CCOC(=O)C(Sc1nnc2c3ccccc3n(CC)c2n1)C(=O)OCC | 5.15 | – | – | – | – | – | 11136 | – | +
CCOC(=O)C1=C(CC)NC2=C(C(=O)CCC2)C1c1ccc(-c2ccccc2)cc1 (stereo not drawn) | · | – | · | · | · | · | · | · | ·
O=c1[nH]c2c(s1)C(c1ccccc1)C1C3CCC(C3)C1S2 (stereo not drawn) | 17 | – | – | – | – | – | 21364 | · | +
CCOc1ccc(C(=O)OCc2nnc(-c3cccs3)o2)cc1OC | 15 | – | – | – | – | – | 16352 | – | +
COc1ccc(/C=N/Nc2nnc(-c3ccccc3)c(-c3ccccc3)n2)c(OC)c1 | · | – | · | · | · | · | · | · | ·
Cn1c(SCC(=O)NCc2ccc3c(c2)OCO3)nnc1-c1cccs1 | – | – | – | – | – | – | · | · | ·
COc1ccc(C2NC(c3ccc(OC)c(OC)c3OC)C(C)C(=O)C2C)c(OC)c1OC (stereo not drawn) | – | – | – | – | – | – | · | · | ·
CCOC(=O)c1[nH]c(COC(=O)C2CC(=O)N(Cc3ccccc3)C2)c(C(=O)OCC)c1C (stereo not drawn) | 2.9 | – | – | – | – | – | – | – | –
COC(=O)c1nn(-c2c(C)n(C)n(-c3ccccc3)c2=O)cc1O | – | – | – | – | – | – | · | · | ·
c1ccc(-c2nc3nonc3nc2-c2ccccc2)cc1 | 6.77 | – | – | – | – | – | 6860 | – | –
COc1ccc(/C(O)=C2/C(=O)C(=O)N(CCCCCC(=O)O)C2c2ccccc2[N+](=O)[O-])cc1 (stereo not drawn) | · | – | · | · | · | · | · | · | ·
O=C(N1CCN(c2ccc(F)cc2)CC1)C12CC3CC(CC(C3)C1)C2 | – | – | – | – | – | – | · | · | ·
O=C(c1ccc2c(c1)OCO2)N1CCN=C1SCc1ccccc1 | · | – | – | – | – | – | · | · | ·
COc1cc2[nH]c(=S)n(C3CCCC3)c(=O)c2cc1OC | 2.86 | – | – | – | – | – | 13356 | – | –
C=CCNC(=O)c1ccccc1NC(=O)c1ccccc1 | 8.29 | – | – | – | – | – | 16308 | – | –
CCn1cc(C(=O)OCC(=O)NCc2ccc3c(c2)OCO3)c(=O)c2ccc(C)nc21 | 2.7 | – | – | – | – | – | 8368 | – | +
CCn1ncc(C2=NOC(C(=O)Nc3ccc4c(c3)OCO4)C2)c1C (stereo not drawn) | 4.6 | – | – | – | – | – | 7668 | – | –
CCOC(=O)CSc1nnc2c3ccccc3n(CC)c2n1 | · | – | · | · | · | · | · | · | ·
CCC(=NNC(=O)Nc1c(C)cccc1C)c1ccc(O)cc1 | · | – | · | · | · | · | · | · | ·
COc1ccccc1-c1nnc2sc(-c3cc4ccccc4o3)nn12 | 3.9 | – | – | – | – | – | 10596 | – | +
SMILES | D1 mod | HePTP inh | M1 antag | M1 agonist | RORA act | SF1 activator | D1 mod confirm | D1 ag no DA | Isoprot counter
N#Cc1c(SCC(N)=O)nsc1SCc1ccccc1Cl | 5.6 | – | – | – | – | – | 5884 | · | +
Cc1ccc(CCNS(=O)(=O)c2cnc[nH]2)cc1 | 3.2 | – | – | – | – | – | 6464 | – | –
Cn1ccnc1Sc1nc(Nc2cccc(Cl)c2)nc(N2CCOCC2)n1 | 8.4 | – | – | – | – | – | 15596 | – | +
COC(=O)c1ccc(COC(=O)c2ccc(-n3cnnn3)cc2)o1 | 5.99 | – | – | – | – | – | – | · | –
Cc1cc(C)n(-c2nc3ccccc3c(=O)n2OC2CCCCC2)n1 | – | – | – | – | – | – | · | · | ·
CCOC(=O)C1=C(C)NC(=O)NC1c1ccoc1 (stereo not drawn) | – | – | – | – | – | – | · | · | ·
CCOc1ccc(C2=Nn3c(nnc3-c3cccnc3)SC2)cc1 | · | – | – | – | – | – | · | · | ·
COc1ccc(C(C)(C)C)cc1NC(=O)c1ccoc1C | – | – | – | – | – | – | · | · | ·
CC(C)C(=O)Nc1c2c(nc3c1CCC3)CCCC2 | – | – | – | – | – | – | · | · | ·
Cc1c(NC(=O)NC(C)N2C(=O)C3C4C=CC(C4)C3C2=O)c(=O)n(-c2ccccc2)n1C (stereo not drawn) | – | – | – | – | – | – | · | · | ·
O=C1C(Nc2ccccc2)=CC(c2cccc([N+](=O)[O-])c2)N1c1ccccc1 (stereo not drawn) | · | – | · | · | · | · | · | · | ·
CCCCCSc1nc2c(cnn2-c2ccccc2)c(=O)[nH]1 | 2.9 | – | – | – | – | – | 13144 | – | –
COC(=O)c1c(N)c(C#N)c(C)n1-c1ccccc1 | 3.01 | – | – | – | – | – | 8468 | – | +
O=S1(=O)N=C(N2CCCc3ccccc32)c2ccccc21 | – | – | – | – | – | – | · | · | ·
c1ccc2c(c1)ccc1nnc(-c3ccc4c(c3)OCO4)n12 | 22 | – | – | – | – | – | 24948 | – | +
CCOc1ccc(C(=O)OCn2nnc3ccccc3c2=O)cc1OC | 16 | – | – | – | – | – | 23528 | – | +
c1ccc(Cc2nnc3sc(-c4cccs4)nn23)cc1 | 11 | – | – | – | – | – | 20672 | – | +
CCOc1ccc(NC(=O)C(C)Sc2ccc(Cl)cc2)cc1 (stereo not drawn) | · | – | · | · | · | · | · | · | ·
COc1ccc(-c2noc(CSc3nc(-c4ccccc4)cc(=O)[nH]3)n2)cc1OC | 7.55 | – | – | – | – | – | 7928 | · | +
CCC(CO)NC1=C(Cl)C(=O)c2ccccc2C1=O (stereo not drawn) | · | – | · | · | · | · | · | · | ·
Oc1ccc(-c2nc3cnccn3c2Nc2ccc3c(c2)OCCO3)cc1 | 2.84 | – | – | – | 52.7 | – | 9088 | – | +
c1coc(CNc2nc(-c3ccncc3)cs2)c1 | 3.57 | – | – | – | – | – | 8460 | – | +
CCC1CCCCN1C(=O)CSc1nnc(-c2ccc(Cl)cc2)o1 (stereo not drawn) | – | – | – | – | – | – | · | · | ·
COc1cc(-c2nnc(-c3cccnc3)o2)cc(OC)c1OC | – | – | – | – | – | – | · | · | ·
COc1ccc2cc3cc(C(=O)NCCc4ccc(OC)c(OC)c4)oc3nc2c1 | – | – | – | – | – | – | · | · | ·
